Source: ChEMBL document CHEMBL4038332, “Substituted N-Phenyl-5-(2-(phenylamino)thiazol-4-yl)isoxazole-3-carboxamides Are Valuable Antitubercular Candidates that Evade Innate Efflux Machinery” (J Med Chem, 2017)
Converted amounts (≈) assume the structure as drawn.

Legend:
Type in all cases: functional
[1] = tested on: Mycobacterium tuberculosis; assay: Antimycobacterial activity against patient derived INH/RIF resistance Mycobacterium tuberculosis isolate 1 incubated for 7 days by MTT-based broth microdilution assay; conditions: isolate 1, 168 h
Procedure, shortened: (§1)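 Drug-resistant clinical isolates from Lisbon patients (2008–2009) grown in MB7H9 + 10% OADC at 37 °C to OD600 0.8, diluted to ~10^5 cells/mL; equal volume added to 2-fold serial compound dilutions. Plates sealed, 7 days at 37 °C, then MTT to final 2.5% overnight; MIC = lowest concentration with no colour change; triplicate.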

[2] = tested on: Mycobacterium tuberculosis; assay: Antimycobacterial activity against patient derived extreme drug resistance Mycobacterium tuberculosis isolate 3 incubated for 7 days by MTT-based broth microdilution assay; conditions: isolate 3, 168 h; procedure, shortened: as §1
[3] = tested on: Mycobacterium tuberculosis; assay: Antimycobacterial activity against patient derived INH/RIF resistance Mycobacterium tuberculosis isolate 2 incubated for 7 days by MTT-based broth microdilution assay; conditions: isolate 2, 168 h; procedure, shortened: as §1

Compound: Cc1ccc(Nc2nc(-c3cc(C(=O)Nc4ccccc4)no3)cs2)cc1
- MIC90 [1]: 2 µg/mL (≈ 5.31 µM)
- MIC90 [2]: 2 µg/mL (≈ 5.31 µM)
- MIC90 [3]: 1 µg/mL (≈ 2.66 µM)

Compound: Cc1ccc(Nc2nc(-c3cc(C(=O)Nc4ccccn4)no3)cs2)cc1
- MIC90 [1]: 2 µg/mL (≈ 5.3 µM)
- MIC90 [2]: 2 µg/mL (≈ 5.3 µM)
- MIC90 [3]: 1 µg/mL (≈ 2.65 µM)
